How the values were obtained:
[1] = target: T1, human TG1 (Homo sapiens, UniProt P22735); experiment: GDH-coupled transglutaminase assay, TG1; assay type: biochemical
T1 sequence (P22735 63-817): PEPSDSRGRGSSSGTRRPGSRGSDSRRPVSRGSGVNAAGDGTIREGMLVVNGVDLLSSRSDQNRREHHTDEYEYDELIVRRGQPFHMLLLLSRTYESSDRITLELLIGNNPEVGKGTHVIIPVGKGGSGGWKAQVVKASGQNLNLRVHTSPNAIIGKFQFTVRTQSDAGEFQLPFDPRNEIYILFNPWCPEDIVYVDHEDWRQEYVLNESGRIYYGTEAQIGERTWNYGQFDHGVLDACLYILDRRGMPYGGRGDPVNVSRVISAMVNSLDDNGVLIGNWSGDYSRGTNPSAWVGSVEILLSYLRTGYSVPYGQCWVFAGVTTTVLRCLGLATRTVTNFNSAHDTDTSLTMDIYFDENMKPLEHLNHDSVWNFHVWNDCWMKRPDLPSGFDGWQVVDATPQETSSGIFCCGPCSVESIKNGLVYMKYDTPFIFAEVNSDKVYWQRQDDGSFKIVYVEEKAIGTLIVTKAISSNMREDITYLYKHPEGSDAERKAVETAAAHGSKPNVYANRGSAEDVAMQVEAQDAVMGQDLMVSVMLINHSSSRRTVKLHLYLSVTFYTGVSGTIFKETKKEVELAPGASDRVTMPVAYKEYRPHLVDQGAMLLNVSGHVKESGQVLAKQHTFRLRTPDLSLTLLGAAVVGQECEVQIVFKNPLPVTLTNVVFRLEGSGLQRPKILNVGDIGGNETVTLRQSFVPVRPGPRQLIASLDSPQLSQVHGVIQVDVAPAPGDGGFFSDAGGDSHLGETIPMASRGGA

[2] = target: T2, human TG2 (Homo sapiens, UniProt P21980, V224G); experiment: GDH-coupled transglutaminase assay, TG2; assay type: biochemical
T2 sequence (P21980 1-687 V224G): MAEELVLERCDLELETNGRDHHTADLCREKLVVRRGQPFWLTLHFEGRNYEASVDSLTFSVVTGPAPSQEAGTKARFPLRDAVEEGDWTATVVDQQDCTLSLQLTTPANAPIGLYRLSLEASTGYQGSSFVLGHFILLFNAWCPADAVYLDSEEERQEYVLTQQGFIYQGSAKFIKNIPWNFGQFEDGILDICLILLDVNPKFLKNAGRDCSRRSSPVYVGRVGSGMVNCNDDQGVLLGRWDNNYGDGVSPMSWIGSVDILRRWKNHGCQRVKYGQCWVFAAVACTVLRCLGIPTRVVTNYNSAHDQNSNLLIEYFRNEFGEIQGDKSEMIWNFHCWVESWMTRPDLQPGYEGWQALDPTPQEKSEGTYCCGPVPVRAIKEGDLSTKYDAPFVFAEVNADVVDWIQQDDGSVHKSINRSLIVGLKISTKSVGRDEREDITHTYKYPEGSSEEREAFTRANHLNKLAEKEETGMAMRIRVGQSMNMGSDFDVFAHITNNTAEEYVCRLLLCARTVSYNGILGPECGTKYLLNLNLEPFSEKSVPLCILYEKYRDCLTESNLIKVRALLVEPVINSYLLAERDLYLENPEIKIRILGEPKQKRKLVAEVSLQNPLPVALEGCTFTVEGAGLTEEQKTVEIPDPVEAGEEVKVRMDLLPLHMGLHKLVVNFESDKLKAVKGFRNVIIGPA

[3] = target: T3, Human Transglutaminase 3 (TG3) (Homo sapiens, UniProt Q08188); experiment: GDH-coupled transglutaminase assay, TG3; assay type: biochemical; conditions: irreversible inhibition model, substrate ZQS
T3 sequence (Q08188 2-467 limits assumed): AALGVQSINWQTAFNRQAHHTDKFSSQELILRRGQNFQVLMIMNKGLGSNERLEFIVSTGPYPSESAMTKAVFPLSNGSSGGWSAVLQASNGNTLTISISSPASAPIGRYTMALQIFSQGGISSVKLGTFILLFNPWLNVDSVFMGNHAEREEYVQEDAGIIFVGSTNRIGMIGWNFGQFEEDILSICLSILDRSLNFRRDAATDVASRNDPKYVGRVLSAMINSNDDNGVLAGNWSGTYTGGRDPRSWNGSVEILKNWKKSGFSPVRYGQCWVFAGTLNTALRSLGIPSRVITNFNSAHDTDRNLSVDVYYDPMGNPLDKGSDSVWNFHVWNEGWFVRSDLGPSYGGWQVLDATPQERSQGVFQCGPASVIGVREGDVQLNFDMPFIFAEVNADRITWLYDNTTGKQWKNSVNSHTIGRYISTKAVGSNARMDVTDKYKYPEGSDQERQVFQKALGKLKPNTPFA
T3 sequence (Q08188 468-693 partner limits assumed): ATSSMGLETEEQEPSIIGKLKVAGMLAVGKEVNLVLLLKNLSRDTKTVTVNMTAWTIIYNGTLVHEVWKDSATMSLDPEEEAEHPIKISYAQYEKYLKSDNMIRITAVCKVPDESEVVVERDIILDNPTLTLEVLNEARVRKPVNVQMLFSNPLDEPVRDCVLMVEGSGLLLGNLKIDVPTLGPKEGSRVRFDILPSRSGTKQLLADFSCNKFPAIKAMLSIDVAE

[4] = target: T4, murine TG2 (mTG2) (Mus musculus, UniProt P21981); experiment: GDH-coupled transglutaminase assay, murine TG2; assay type: biochemical; conditions: irreversible inhibition model, substrate ZQG
T4 sequence (P21981 1-686): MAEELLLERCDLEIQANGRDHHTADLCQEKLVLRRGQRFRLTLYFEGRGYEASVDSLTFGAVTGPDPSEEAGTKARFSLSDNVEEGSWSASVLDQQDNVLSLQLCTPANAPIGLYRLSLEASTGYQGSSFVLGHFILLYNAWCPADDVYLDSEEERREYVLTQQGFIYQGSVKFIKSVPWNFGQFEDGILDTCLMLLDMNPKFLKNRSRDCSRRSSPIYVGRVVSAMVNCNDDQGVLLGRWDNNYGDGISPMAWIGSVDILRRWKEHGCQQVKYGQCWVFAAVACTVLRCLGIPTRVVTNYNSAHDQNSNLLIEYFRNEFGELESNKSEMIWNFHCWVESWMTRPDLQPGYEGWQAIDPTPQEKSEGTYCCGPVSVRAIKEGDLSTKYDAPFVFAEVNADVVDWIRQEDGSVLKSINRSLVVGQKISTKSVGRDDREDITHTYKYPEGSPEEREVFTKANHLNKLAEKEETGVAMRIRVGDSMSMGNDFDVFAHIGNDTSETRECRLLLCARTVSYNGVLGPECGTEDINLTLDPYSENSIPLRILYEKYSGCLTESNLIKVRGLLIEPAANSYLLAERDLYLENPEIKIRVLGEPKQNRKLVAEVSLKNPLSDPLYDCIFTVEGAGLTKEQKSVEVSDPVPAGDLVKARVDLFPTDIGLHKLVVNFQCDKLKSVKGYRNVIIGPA

[5] = Plasma concentrations after pooled oral dosing to mice; assay type: in vivo; conditions: 50 mg/kg
Summary of the method: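 Test compounds given as mixtures by oral gavage (10 μL/g) at 50 mg/kg of each constituent to cohorts of five male CD-1 mice, 6−8 weeks old, fasted about 6 h. Blood was drawn into lithium-heparin tubes from the saphenous vein at 5 and 20 min, and by cardiac puncture at 60 min after CO2 euthanasia. Each compound's plasma concentration was quantified and plotted against time.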

[6] = tested on: TG2; conditions: murine model of hypoxia-induced pulmonary hypertension ref 22; cited from earlier work
[7] = twice-daily, intraperitoneal, 50 mg/kg, several weeks ref 22; cited from earlier work

Molecule | kinh/Ki TG3 [3] | kinh/Ki mTG2 [4] | also measured
O=C(NC[C@@H]1CC(Br)=NO1)[C@@H]1CCCN1C(=O)OCc1cnc2ccccc2c1 [Compound 1, (S)-Quinolin-3-ylmethyl 2-((((S)-3-Bromo-4,5-dihydroisoxazol-5-yl)methyl)carbamoyl)pyrrolidine-1-carboxylate] | < 1.0 mM⁻¹ min⁻¹ | 8.3 mM⁻¹ min⁻¹ | kinh/Ki TG1 ([1]; irreversible inhibition model, substrate ZQS, listed as ERW1041E): 13 mM⁻¹ min⁻¹; kinh/Ki TG2 ([2]; irreversible inhibition model, substrate ZQG, listed as ERW1041E): 17 mM⁻¹ min⁻¹; decrease in potency from ERW1069 to ERW1041E ([2]; relative to ERW1069): 3–4 fold; peak plasma concentration after oral dosing [5]: 2 to 3 µg/mL; inhibitory half-life [6]: about 12 h; tolerability [7]: well tolerated
O=C(NC[C@@H]1CC(Br)=NO1)[C@@H]1C[C@H](F)CN1C(=O)OCc1cnc2ccccc2c1 [Compound 4b, (2S,4S)-Quinolin-3-ylmethyl 2-((((S)-3-Bromo-4,5-dihydroisoxazol-5-yl)methyl)carbamoyl)-4-fluoropyrrolidine-1-carboxylate] | < 1.0 mM⁻¹ min⁻¹ | 7.0 mM⁻¹ min⁻¹ | 
O=C(NC[C@@H]1CC(Br)=NO1)[C@@H]1C[C@@H](O)CN1C(=O)OCc1cnc2ccccc2c1 [Compound 4e, (2S,4R)-Quinolin-3-ylmethyl 2-((((S)-3-Bromo-4,5-dihydroisoxazol-5-yl)methyl)carbamoyl)-4-hydroxypyrrolidine-1-carboxylate] | < 1.0 mM⁻¹ min⁻¹ | 11.1 mM⁻¹ min⁻¹ | 
O=C(NC[C@@H]1CC(Br)=NO1)[C@@H]1C[C@@H](c2ccccc2)CN1C(=O)OCc1cnc2ccccc2c1 [Compound 7a, (2S,4S)-Quinolin-3-ylmethyl 2-((((S)-3-Bromo-4,5-dihydroisoxazol-5-yl)methyl)carbamoyl)-4-phenylpyrrolidine-1-carboxylate] | < 1.0 mM⁻¹ min⁻¹ | 25.4 mM⁻¹ min⁻¹ | plasma levels, fold lower than that of 4b [5]: 3–4 fold
C#CCOC(=O)N1CCC[C@H]1C(=O)NC[C@@H]1CC(Br)=NO1 [Compound 10b, (S)-Prop-2-yn-1-yl 2-((((S)-3-Bromo-4,5-dihydroisoxazol-5-yl)methyl)carbamoyl)pyrrolidine-1-carboxylate] |  |  | selectivity for TG2 over TG1 ([2]; from kinh/Ki): 3 fold
O=C(NC[C@@H]1CC(Br)=NO1)[C@@H]1CCCN1C(=O)OCc1cnc2ccccc2n1 [Compound 10l, (S)-Quinoxalin-2-ylmethyl 2-((((S)-3-Bromo-4,5-dihydroisoxazol-5-yl)methyl)carbamoyl)pyrrolidine-1-carboxylate] |  |  | selectivity for TG1 (over TG2) ([1]; from kinh/Ki): 10 fold
(2S,4R)-Quinolin-3-ylmethyl 4-(Benzyloxy)-2-((((S)-3-bromo-4,5-dihydroisoxazol-5-yl)methyl)carbamoyl)pyrrolidine-1-carboxylate [Compound 5c] | < 1.0 mM⁻¹ min⁻¹ | 15.5 mM⁻¹ min⁻¹ | 

The next lines start with results.

kinh/Ki TG3 [3] | kinh/Ki mTG2 [4] | Molecule | also measured
< 1.0 mM⁻¹ min⁻¹ | 38.7 mM⁻¹ min⁻¹ | O=C(NC[C@@H]1CC(Br)=NO1)[C@@H]1C[C@@H](c2ccc(O)cc2)CN1C(=O)OCc1cnc2ccccc2c1 [Compound 7e, (2S,4S)-Quinolin-3-ylmethyl 2-((((S)-3-Bromo-4,5-dihydroisoxazol-5-yl)methyl)carbamoyl)-4-(4-hydroxyphenyl)pyrrolidine-1-carboxylate] | plasma levels, fold lower than that of 4b [5]: 3–4 fold
< 1.0 mM⁻¹ min⁻¹ | 9.4 mM⁻¹ min⁻¹ | O=C(N[C@@H]1C[C@@H](C(=O)NC[C@@H]2CC(Br)=NO2)N(C(=O)OCc2cnc3ccccc3c2)C1)c1ccc(O)cc1 [Compound 9d, (2S,4R)-Quinolin-3-ylmethyl 2-((((S)-3-Bromo-4,5-dihydroisoxazol-5-yl)methyl)carbamoyl)-4-(4-hydroxybenzamido)pyrrolidine-1-carboxylate] | oral bioavailability / systemic availability (in words) [5]: much less bioavailable
< 1.0 mM⁻¹ min⁻¹ | 10.6 mM⁻¹ min⁻¹ | O=C(N[C@@H]1C[C@@H](C(=O)NC[C@@H]2CC(Br)=NO2)N(C(=O)OCc2cnc3ccccc3c2)C1)c1cccnc1 [Compound 9e, (2S,4R)-Quinolin-3-ylmethyl 2-((((S)-3-Bromo-4,5-dihydroisoxazol-5-yl)methyl)carbamoyl)-4-(nicotinamido)pyrrolidine-1-carboxylate] | oral bioavailability / systemic availability (in words) [5]: much less bioavailable
